Key:
[1] = Cytotoxicity against human T47D cells after 48 hrs by sulforhodamine B assay; assay type: functional, cell-based
How it was run: (§1)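 Cells grown in RPMI 1640 with 10% heat-inactivated FBS and 1% penicillin-streptomycin-amphotericin B at 37 °C, 5% CO2, passages 5–20. Plated at 10⁴ cells/well with 24 h recovery. Exposed to 5, 12, 25 and 50 μmol/L from DMSO stock (final DMSO <0.1%), triplicate wells, 48 h. TCA-fixed, SRB-stained, read by ELISA reader. IC50 fitted with Hill-type equation.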

[2] = target: T1, Aromatase (Homo sapiens, UniProt P11511); test: Inhibition of aromatase activity in human T47D cells at 100 uL after 24 hrs; assay type: cell-based; parameters: concentration or dose not given beside the values
T1 sequence (P11511 whole entry): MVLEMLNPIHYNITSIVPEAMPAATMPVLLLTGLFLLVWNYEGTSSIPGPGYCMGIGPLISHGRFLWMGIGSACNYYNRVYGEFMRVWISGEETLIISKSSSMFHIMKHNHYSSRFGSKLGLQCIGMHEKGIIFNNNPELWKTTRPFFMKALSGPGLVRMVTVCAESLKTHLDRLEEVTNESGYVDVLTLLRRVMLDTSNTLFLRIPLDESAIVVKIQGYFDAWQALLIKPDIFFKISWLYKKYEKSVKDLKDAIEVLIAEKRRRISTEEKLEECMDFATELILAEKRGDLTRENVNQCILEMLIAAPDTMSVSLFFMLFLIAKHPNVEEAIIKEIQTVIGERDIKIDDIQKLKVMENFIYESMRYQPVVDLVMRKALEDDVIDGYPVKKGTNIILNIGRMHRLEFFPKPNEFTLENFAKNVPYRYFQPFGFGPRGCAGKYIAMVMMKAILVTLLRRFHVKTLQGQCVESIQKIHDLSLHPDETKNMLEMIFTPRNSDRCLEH
How it was run: (§2)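 T47D cells in RPMI 1640 with 10% FBS and 1% penicillin-streptomycin, seeded at 1.2–1.8 × 10,000 cells/well in 100 µL medium plus 100 µL compound. Cells treated 24 h, including serial dilutions for IC50. Aromatase (CYP19A1) then measured with a human ELISA kit.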

[3] = target: T1, Aromatase; test: Inhibition of aromatase activity in human T47D cells after 24 hrs; assay type: cell-based; how it was run: as §2
[4] = Induction of apoptosis in human T47D cells assessed as upregulation of active caspase 3 level at IC50 by immunoassay relative to control; assay type: functional, cell-based
How it was run: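 Cells washed with PBS and lysed in extraction buffer with protease inhibitors (1 mL per 10⁷ cells). Lysate diluted just before assay. Active caspase-3 measured by human sandwich immunoassay with absorbance at 450 nm read within 30 min. Expressed as fold versus control cells.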

[5] = Induction of apoptosis in human T47D cells assessed as upregulation of caspase 8 at IC50 after 48 hrs by ELISA method relative to control; assay type: functional, cell-based
How it was run: (§3)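 Cells grown in RPMI 1640 with 10% FBS at 37 °C, plated at 1.2–1.8 × 10,000 cells/well and exposed to compound for 48 h. Lysed in cell extraction buffer, diluted in standard diluent. Caspase-8 and caspase-9 measured separately by human ELISA, absorbance 450 nm. Fold versus control.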

[6] = Induction of apoptosis in human T47D cells assessed as upregulation of caspase 9 at IC50 after 48 hrs by ELISA method relative to control; assay type: functional, cell-based; how it was run: as §3
[7] = system: T47D; test: Induction of apoptosis in human T47D cells assessed as Bax level at IC50 (reference value: 24.6 IU/ml); assay type: functional
[8] = system: T47D; test: Induction of apoptosis in human T47D cells assessed as Bcl2 level at IC50 (reference value: 568019 IU/ml); assay type: functional
[9] = system: T47D; test: Induction of apoptosis in human T47D cells assessed as Bcl-xl level at IC50 (reference value: 754565 IU/ml); assay type: functional
[10] = system: T47D; test: Induction of apoptosis in human T47D cells assessed as increase in Bax/Bcl2 ratio at IC50 relative to control; assay type: functional
[11] = Cytotoxicity against human 184A1 cells after 48 hrs by sulforhodamine B assay; assay type: toxicity, cell-based; how it was run: as §1
[12] = Induction of apoptosis in human T47D cells assessed as upregulation of active caspase 3 level by immunoassay relative to letrozole; assay type: functional, cell-based
[13] = system: T47D; test: Induction of apoptosis in human T47D cells assessed as decrease in Bcl2 level at IC50 relative to control; assay type: functional
[14] = system: T47D; test: Induction of apoptosis in human T47D cells assessed as decrease in Bcl-xl level at IC50 relative to control; assay type: functional
[15] = system: T47D; test: Induction of apoptosis in human T47D cells at 9.2 uM by propidium iodide staining based cytometry (reference value: 2.13%); assay type: functional
[16] = Cell cycle arrest in human T47D cells assessed as G1 phase accumulation at 9.2 uM by propidium iodide staining based cytometry (reference value: 64.92%); assay type: functional
How it was run: (§4)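 T47D cells exposed to test compound at 9.2 μM. Cells stained with propidium iodide per kit procedure and run on a DNA cytometer. PBMCs of known DNA content served as reference for DNA index. Percent of cells in G1, S and G2/M phases compared with untreated control.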

[17] = Cell cycle arrest in human T47D cells assessed as G2/M phase accumulation at 9.2 uM by propidium iodide staining based cytometry (reference value: 15.81%); assay type: functional; how it was run: as §4
[18] = Cell cycle arrest in human T47D cells assessed as S phase accumulation at 9.2 uM by propidium iodide staining based cytometry (reference value: 17.14%); assay type: functional; how it was run: as §4

Row | inhibition (INH) [2] [%] | SMILES | IC50 [1] [µM] | also measured
1 | 67 | Cc1ccnc(NS(=O)(=O)c2ccc(N/C=C\C(=O)c3cc4ccccc4oc3=O)cc2)n1 | 24.5 | IC50 [3]: 9.52 µM
2 | – | Nc1ccc(S(=O)(=O)c2ccc(N/C=C\C(=O)c3cc4ccccc4oc3=O)cc2)cc1 | 91.9 | –
3 | 44 | COc1cc(NS(=O)(=O)c2ccc(N/C=C\C(=O)c3cc4ccccc4oc3=O)cc2)nc(OC)n1 | 37.8 | –
4 | – | Cc1cc(NS(=O)(=O)c2ccc(N/C=C\C(=O)c3cc4ccccc4oc3=O)cc2)nc(C)n1 | 100 | –
5 | 20 | Cc1noc(NS(=O)(=O)c2ccc(N/C=C\C(=O)c3cc4ccccc4oc3=O)cc2)c1C | 68.4 | –
6 | 41 | O=C(/C=C\Nc1ccc(S(=O)(=O)Nc2ncccn2)cc1)c1cc2ccccc2oc1=O | 75.2 | –
7 | – | COc1cccc2c1C(=O)c1c(O)c3c(c(O)c1C2=O)C[C@@](O)(C(=O)CO)C[C@@H]3O[C@H]1C[C@H](N)[C@H](O)[C@H](C)O1 [DOXORUBICIN] | 9.8 | –
8 | 65 | O=C(/C=C\Nc1ccc(S(=O)(=O)Nc2ccccn2)cc1)c1cc2ccccc2oc1=O | 37.6 | IC50 [3]: 12.5 µM
9 | – | NS(=O)(=O)c1ccc(N/C=C\C(=O)c2cc3ccccc3oc2=O)cc1 | 109 | –
10 | 30 | N=C(N)NS(=O)(=O)c1ccc(N/C=C\C(=O)c2cc3ccccc3oc2=O)cc1 | 87.6 | –
11 | – | O=C(/C=C\Nc1ccc(S(=O)(=O)Nc2cnc3ccccc3n2)cc1)c1cc2ccccc2oc1=O | 86.9 | –
12 | – | O=C(C=CNc1ccc(S(=O)(=O)c2ccc(NC=CC(=O)c3cc4ccccc4oc3=O)cc2)cc1)c1cc2ccccc2oc1=O | 70.3 | –
13 | 81 | COc1cnc(NS(=O)(=O)c2ccc(N/C=C\C(=O)c3cc4ccccc4oc3=O)cc2)nc1 | 8.8 | IC50 [3]: 6.07 µM; fold change (FC) [4]: 20.6; fold change (FC) [5]: 21.8; fold change (FC) [6]: 9.91; Activity [7]: 176887 IU/ml; Activity [8]: 693 IU/ml; Activity [9]: 6776 IU/ml; fold change (FC) [10]: 5936; IC50 at 48 h [11]: 172 µM; fold change (FC) [12]: 1.3; fold change (FC) [13]: 819.65; fold change (FC) [14]: 111.35
14 | 30 | Cc1cc(C)nc(NS(=O)(=O)c2ccc(N/C=C\C(=O)c3cc4ccccc4oc3=O)cc2)n1 | 62.2 | –
15 | – | O=C(/C=C\Nc1ccc(S(=O)(=O)Nc2ccc3cn[nH]c3c2)cc1)c1cc2ccccc2oc1=O | 96.5 | –
16 | 28 | Cc1cc(NS(=O)(=O)c2ccc(N/C=C\C(=O)c3cc4ccccc4oc3=O)cc2)on1 | 75.6 | –
17 | 70 | O=C(/C=C\Nc1ccc(S(=O)(=O)Nc2ccnn2-c2ccccc2)cc1)c1cc2ccccc2oc1=O | 9.2 | IC50 [3]: 5.09 µM; fold change (FC) [4]: 45; fold change (FC) [5]: 40; fold change (FC) [6]: 10; Activity [7]: 402127 IU/ml; Activity [8]: 1540 IU/ml; Activity [9]: 384 IU/ml; fold change (FC) [10]: 33000; Activity [15]: 31.7%; Activity [16]: 9.2%; Activity [17]: 44.5%; Activity [18]: 14.6%; IC50 at 48 h [11]: 184 µM; fold change (FC) [12]: 3; fold change (FC) [13]: 369; fold change (FC) [14]: 1965
18 | – | CN(C)/C=C/C(=O)c1cc2ccccc2oc1=O | 146 | –
19 | – | Cc1nnc(NS(=O)(=O)c2ccc(N/C=C\C(=O)c3cc4ccccc4oc3=O)cc2)s1 | 94 | –
20 | 69 | COc1ncnc(NS(=O)(=O)c2ccc(N/C=C\C(=O)c3cc4ccccc4oc3=O)cc2)c1OC | 9.8 | IC50 [3]: 4.66 µM

Source: ChEMBL document CHEMBL3877287, “Analogue based drug design, synthesis, molecular docking and anticancer evaluation of novel chromene sulfonamide hybrids as aromatase inhibitors and apoptosis enhancers” (Eur J Med Chem, 2016)
